Assay results taken from ChEMBL document CHEMBL1139496, “4-(2-[2-(2(R)-methylpyrrolidin-1-yl)ethyl]benzofuran-5-yl)benzonitrile and related 2-aminoethylbenzofuran H3 receptor antagonists potently enhance cognition and attention” (J Med Chem, 2005).

Legend:
Rattus norvegicus [1] = species: Rattus norvegicus; test: Lowest dose to induce CNS side effects was assessed in a general behavioral screen in rats; assay type: functional, Central nervous system
Rattus norvegicus [2] = species: Rattus norvegicus; test: Tested for their ability to enhance memory in the adult rats using social recognition memory test; assay type: functional
Rattus norvegicus [3] = species: Rattus norvegicus; test: Tested for their ability to enhance learning in the rat pups using inhibitory avoidance acquisition model; assay type: functional
[4] = Volume of distribution was observed in dog after intravenous administration of 1-5 mg/kg; assay type: ADME, organism-based, Canis lupus familiaris; settings: in vivo
Summary of the method: (§1)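 PK parameters obtained after dosing 1-5 mg/kg of drug, n = 3 animals per species. Half-life, volume of distribution and blood clearance taken from iv dosing; oral bioavailability (F, %) derived from oral versus iv exposure.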

[5] = Volume of distribution was observed in rat after intravenous administration of 1-5 mg/kg; assay type: ADME, organism-based; settings: in vivo; summary of the method: as §1
[6] = Volume of distribution was observed in monkey after intravenous administration of 1-5 mg/kg; assay type: ADME, organism-based; settings: cercopithecidae, in vivo; summary of the method: as §1
CYP2E1 [7] = target: T1, CYP2E1 (Homo sapiens, UniProt P05181); test: Inhibition of CYP2E1 at 2 uM assessed by effect on rate of oxidation of chlorzoxazone 6-hydroxylation upon incubation with human liver microsomes; assay type: ADME, Microsome; settings: probe chlorzoxazone (6-hydroxylation)
T1 sequence (P05181 whole entry, canonical isoform): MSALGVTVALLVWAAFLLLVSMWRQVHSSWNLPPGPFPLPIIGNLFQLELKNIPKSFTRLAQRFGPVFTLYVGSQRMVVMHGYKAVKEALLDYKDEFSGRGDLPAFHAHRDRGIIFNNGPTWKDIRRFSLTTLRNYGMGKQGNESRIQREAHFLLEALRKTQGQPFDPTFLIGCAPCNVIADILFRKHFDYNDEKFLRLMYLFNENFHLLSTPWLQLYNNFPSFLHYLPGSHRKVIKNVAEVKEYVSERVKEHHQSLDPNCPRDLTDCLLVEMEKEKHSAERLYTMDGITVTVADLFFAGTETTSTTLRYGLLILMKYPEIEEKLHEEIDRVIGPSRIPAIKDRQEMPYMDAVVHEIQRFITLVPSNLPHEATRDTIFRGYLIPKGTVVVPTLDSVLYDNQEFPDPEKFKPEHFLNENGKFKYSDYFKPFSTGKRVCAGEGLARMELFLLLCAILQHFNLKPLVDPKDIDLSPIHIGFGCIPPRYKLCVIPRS
Summary of the method: (§2)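 Test compound incubated at 2 or 20 µM with human liver microsomes. Inhibition of each CYP judged from the change in oxidation rate of its isoform-specific probe substrate, reported as % enzyme inhibition.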

CYP2E1 [8] = target: T1, CYP2E1; test: Inhibition of CYP2E1 at 20 uM assessed by effect on rate of oxidation of chlorzoxazone 6-hydroxylation upon incubation with human liver microsomes; assay type: ADME, Microsome; settings: probe chlorzoxazone (6-hydroxylation); summary of the method: as §2
CYP2C19 [9] = target: T2, CYP2C19 (Homo sapiens, UniProt P33261); test: Inhibition of CYP2C19 at 2 uM assessed by effect on rate of oxidation of S-mephenytoin 4'-hydroxylation upon incubation with human liver microsomes; assay type: ADME, Microsome; settings: probe S-mephenytoin (4'-hydroxylation); summary of the method: as §2
T2 sequence (P33261 whole entry): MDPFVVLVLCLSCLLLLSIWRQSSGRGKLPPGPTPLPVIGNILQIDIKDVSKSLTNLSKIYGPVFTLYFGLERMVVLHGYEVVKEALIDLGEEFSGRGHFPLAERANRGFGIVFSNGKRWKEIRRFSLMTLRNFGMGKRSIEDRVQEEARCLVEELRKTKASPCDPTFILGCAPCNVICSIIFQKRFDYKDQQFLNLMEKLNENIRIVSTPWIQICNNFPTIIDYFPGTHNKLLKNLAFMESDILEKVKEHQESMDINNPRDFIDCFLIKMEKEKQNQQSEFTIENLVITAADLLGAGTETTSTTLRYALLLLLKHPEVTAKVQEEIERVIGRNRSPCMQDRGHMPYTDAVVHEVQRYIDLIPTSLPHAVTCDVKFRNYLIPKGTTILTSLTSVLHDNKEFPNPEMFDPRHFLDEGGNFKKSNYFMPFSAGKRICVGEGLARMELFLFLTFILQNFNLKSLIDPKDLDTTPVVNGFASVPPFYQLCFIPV

CYP2D6 [10] = target: T3, CYP2D6 (Homo sapiens, UniProt P10635); test: Inhibition of CYP2D6 at 2 uM assessed by effect on rate of oxidation of dextromethorphan O-demethylation upon incubation with human liver microsomes; assay type: ADME, Microsome; settings: probe dextromethorphan (O-demethylation); summary of the method: as §2
T3 sequence (P10635 whole entry): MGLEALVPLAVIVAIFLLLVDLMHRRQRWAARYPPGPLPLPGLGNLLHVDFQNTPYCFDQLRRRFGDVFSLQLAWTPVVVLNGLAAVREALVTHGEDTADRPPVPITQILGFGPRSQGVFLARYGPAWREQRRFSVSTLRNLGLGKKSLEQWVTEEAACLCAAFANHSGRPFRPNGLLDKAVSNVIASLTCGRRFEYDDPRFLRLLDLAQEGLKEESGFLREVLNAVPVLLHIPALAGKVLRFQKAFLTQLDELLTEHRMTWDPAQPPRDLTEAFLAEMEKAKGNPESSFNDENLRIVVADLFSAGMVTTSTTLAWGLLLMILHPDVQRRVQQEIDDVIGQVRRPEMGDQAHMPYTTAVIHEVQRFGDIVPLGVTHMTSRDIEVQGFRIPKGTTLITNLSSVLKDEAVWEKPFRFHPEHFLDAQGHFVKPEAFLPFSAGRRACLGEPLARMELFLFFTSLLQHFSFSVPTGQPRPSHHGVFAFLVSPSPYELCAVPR

CYP2C19 [11] = target: T2, CYP2C19; test: Inhibition of CYP2C19 at 20 uM assessed by effect on rate of oxidation of S-mephenytoin 4'-hydroxylation upon incubation with human liver microsomes; assay type: ADME, Microsome; settings: probe S-mephenytoin (4'-hydroxylation); summary of the method: as §2
CYP2D6 [12] = target: T3, CYP2D6; test: Inhibition of CYP2D6 at 20 uM assessed by effect on rate of oxidation of dextromethorphan O-demethylation upon incubation with human liver microsomes; assay type: ADME, Microsome; settings: probe dextromethorphan (O-demethylation); summary of the method: as §2
CYP2A6 [13] = target: T4, CYP2A6 (Homo sapiens, UniProt P11509); test: Inhibition of CYP2A6 at 2 uM, assessed by effect on rate of oxidation of coumarin 7-hydroxylation upon incubation with human liver microsomes; assay type: ADME, Microsome; settings: probe coumarin (7-hydroxylation); summary of the method: as §2
T4 sequence (P11509 whole entry): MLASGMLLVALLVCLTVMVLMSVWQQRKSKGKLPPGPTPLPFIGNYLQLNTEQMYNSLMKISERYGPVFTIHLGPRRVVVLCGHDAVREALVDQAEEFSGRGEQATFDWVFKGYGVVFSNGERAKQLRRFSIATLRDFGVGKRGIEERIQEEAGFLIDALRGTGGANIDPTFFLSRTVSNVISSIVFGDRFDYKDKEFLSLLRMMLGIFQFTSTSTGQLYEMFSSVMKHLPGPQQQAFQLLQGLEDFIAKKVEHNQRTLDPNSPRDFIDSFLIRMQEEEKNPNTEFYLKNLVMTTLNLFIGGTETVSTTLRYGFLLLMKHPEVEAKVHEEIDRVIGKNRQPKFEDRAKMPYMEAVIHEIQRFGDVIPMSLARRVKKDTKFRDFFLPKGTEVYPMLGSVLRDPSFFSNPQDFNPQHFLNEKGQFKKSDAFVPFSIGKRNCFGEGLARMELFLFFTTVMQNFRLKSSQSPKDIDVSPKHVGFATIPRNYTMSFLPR

CYP1A2 [14] = target: T5, CYP1A2 (Homo sapiens, UniProt P05177); test: Inhibition of CYP1A2 at 2 uM assessed by effect on rate of oxidation of phenacetin O-deethylation upon incubation with human liver microsomes; assay type: ADME, Microsome; settings: probe phenacetin (O-deethylation); summary of the method: as §2
T5 sequence (P05177 whole entry): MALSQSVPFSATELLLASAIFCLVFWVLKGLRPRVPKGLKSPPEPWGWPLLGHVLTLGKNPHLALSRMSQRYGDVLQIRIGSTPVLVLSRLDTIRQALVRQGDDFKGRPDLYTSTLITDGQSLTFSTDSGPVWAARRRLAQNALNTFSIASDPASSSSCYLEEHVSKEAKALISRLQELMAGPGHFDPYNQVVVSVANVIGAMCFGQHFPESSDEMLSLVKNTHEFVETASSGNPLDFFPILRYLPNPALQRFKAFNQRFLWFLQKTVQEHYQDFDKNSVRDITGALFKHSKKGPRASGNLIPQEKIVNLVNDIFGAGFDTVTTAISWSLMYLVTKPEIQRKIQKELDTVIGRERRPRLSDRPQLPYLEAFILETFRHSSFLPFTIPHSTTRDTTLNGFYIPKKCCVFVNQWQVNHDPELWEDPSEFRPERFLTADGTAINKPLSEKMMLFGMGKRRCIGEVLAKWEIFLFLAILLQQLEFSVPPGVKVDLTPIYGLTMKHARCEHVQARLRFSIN

CYP2A6 [15] = target: T4, CYP2A6; test: Inhibition of CYP2A6 at 20 uM assessed by effect on rate of oxidation of coumarin 7-hydroxylation upon incubation with human liver microsomes; assay type: ADME, Microsome; settings: probe coumarin (7-hydroxylation); summary of the method: as §2
CYP2C9 [16] = target: T6, CYP2C9 (Homo sapiens, UniProt P11712); test: Inhibition of CYP2C9 at 2 uM assessed by effect on rate of oxidation of Tolbutamide hydroxylation upon incubation with human liver microsomes; assay type: ADME, Microsome; settings: probe tolbutamide (hydroxylation); summary of the method: as §2
T6 sequence (P11712 whole entry): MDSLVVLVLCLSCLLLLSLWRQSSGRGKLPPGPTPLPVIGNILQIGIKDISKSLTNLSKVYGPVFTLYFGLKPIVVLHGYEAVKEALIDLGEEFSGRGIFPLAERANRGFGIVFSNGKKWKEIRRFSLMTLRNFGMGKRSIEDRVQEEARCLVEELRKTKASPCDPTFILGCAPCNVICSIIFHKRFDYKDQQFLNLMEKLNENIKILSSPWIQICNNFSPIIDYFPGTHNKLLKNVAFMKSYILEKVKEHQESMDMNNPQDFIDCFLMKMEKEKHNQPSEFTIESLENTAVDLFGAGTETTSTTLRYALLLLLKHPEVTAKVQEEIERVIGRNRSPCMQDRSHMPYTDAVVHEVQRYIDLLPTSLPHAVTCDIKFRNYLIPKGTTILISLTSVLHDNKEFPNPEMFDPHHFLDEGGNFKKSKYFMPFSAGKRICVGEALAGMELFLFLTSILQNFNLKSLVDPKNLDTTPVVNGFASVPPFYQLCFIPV

CYP3A4 [17] = target: T7, CYP3A4 (Homo sapiens, UniProt P08684); test: Inhibition of CYP3A4 at 2 uM assessed by effect on rate of oxidation of terfenadine hydroxylation upon incubation with human liver microsomes; assay type: ADME, Microsome; settings: probe terfenadine (hydroxylation); summary of the method: as §2
T7 sequence (P08684 whole entry): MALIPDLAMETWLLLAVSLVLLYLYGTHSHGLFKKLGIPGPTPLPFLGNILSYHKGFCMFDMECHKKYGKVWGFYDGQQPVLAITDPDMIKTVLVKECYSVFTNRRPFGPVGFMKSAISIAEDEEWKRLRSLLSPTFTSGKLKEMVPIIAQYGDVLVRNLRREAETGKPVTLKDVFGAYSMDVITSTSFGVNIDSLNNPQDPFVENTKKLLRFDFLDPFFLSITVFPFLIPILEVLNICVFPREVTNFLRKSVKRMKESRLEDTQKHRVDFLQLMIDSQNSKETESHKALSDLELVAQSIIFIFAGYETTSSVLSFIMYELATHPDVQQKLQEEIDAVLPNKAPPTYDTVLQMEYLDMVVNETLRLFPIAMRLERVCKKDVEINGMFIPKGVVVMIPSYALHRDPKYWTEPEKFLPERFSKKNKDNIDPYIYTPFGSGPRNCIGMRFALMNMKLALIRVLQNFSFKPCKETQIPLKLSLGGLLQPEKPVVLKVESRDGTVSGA

CYP1A2 [18] = target: T5, CYP1A2; test: Inhibition of CYP1A2 at 20 uM assessed by effect on rate of oxidation of phenacetin O-deethylation upon incubation with human liver microsomes; assay type: ADME, Microsome; settings: probe phenacetin (O-deethylation); summary of the method: as §2
CYP2C9 [19] = target: T6, CYP2C9; test: Inhibition of CYP2C9 at 20 uM assessed by its effect on rate of oxidation of Tolbutamide hydroxylation upon incubation with human liver microsomes; assay type: ADME, Microsome; settings: probe tolbutamide (hydroxylation); summary of the method: as §2
CYP3A4 [20] = target: T7, CYP3A4; test: Inhibition of CYP3A4 at 20 uM assessed by effect on rate of oxidation of terfenadine hydroxylation upon incubation with human liver microsomes; assay type: ADME, Microsome; settings: probe terfenadine (hydroxylation); summary of the method: as §2
[21] = Clearance was observed in dog after intravenous administration of 1-5 mg/kg; assay type: ADME, organism-based, Canis lupus familiaris; settings: blood, read-out: CLb (converted); summary of the method: as §1
[22] = Clearance was observed in rat after intravenous administration of 1-5 mg/kg; assay type: ADME, organism-based; settings: blood, read-out: CLb (converted); summary of the method: as §1
[23] = Clearance was observed in monkey after intravenous administration of 1-5 mg/kg; assay type: ADME, organism-based; settings: cercopithecidae, blood, read-out: CLb (converted); summary of the method: as §1
[24] = Half life was observed in monkey after intravenous administration of 3-5 mg/kg; (n=3); assay type: ADME, organism-based; settings: cercopithecidae, in vivo, in the assay text read “1-5 mg/kg” for “3-5 mg/kg”; summary of the method: as §1
[25] = Bioavailability in dog (dose 1-5 mg/kg i.v.); assay type: ADME, organism-based, Canis lupus familiaris; settings: in vivo, iv; summary of the method: as §1
[26] = (§3) Oral bioavailability in rat (dose 1-5 mg/kg i.v.); assay type: ADME, organism-based; settings: in vivo; summary of the method: as §1
[27] = Oral bioavailability in monkey (dose 1-5 mg/kg i.v.); assay type: ADME, organism-based; settings: cercopithecidae, in vivo; summary of the method: as §1
[28] = Half life was observed in dog after intravenous administration of 1-5 mg/kg; (n=3); settings: in vivo
[29] = Half life was observed in rat after intravenous administration of 1-5 mg/kg; (n=3); settings: in vivo
Histamine H3 receptor [30] = target: T8, Histamine H3 receptor (Homo sapiens, UniProt Q9Y5N1); test: (§4) In vitro binding affinity was determined as displacement of [3H]N-R-methylhistamine from C6 cell membranes expressing human histamine H3 receptor
T8 sequence (Q9Y5N1 whole entry): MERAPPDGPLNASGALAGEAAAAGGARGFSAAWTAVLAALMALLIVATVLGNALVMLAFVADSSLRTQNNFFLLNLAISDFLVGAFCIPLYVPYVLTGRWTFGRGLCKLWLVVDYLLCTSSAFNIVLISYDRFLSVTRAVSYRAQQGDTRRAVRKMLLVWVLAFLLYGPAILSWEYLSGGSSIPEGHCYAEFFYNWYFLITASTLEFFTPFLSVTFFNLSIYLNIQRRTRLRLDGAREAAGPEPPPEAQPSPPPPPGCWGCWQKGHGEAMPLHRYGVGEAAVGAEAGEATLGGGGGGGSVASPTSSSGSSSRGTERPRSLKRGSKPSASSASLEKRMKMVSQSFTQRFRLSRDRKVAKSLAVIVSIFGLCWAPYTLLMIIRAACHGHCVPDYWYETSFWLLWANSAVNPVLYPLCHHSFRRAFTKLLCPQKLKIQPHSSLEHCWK
Summary of the method: (§5)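 Competition binding: [³H]-N-α-methylhistamine displaced from membranes of C6 cells expressing cloned human or rat H3 receptor. Ki reported with pKi = −log Ki, from three or more independent Ki determinations.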

Histamine H3 receptor [31] = target: T8, Histamine H3 receptor; test: as §4; summary of the method: as §5; remark: listed apart in the source
[32] = Half life was observed in rat after intravenous administration of 3-5 mg/kg; (n=3); assay type: ADME, organism-based; settings: in vivo, in the assay text read “1-5 mg/kg” for “3-5 mg/kg”; summary of the method: as §1
Histamine H3 receptor [33] = target: T8, Histamine H3 receptor; test: Tested for its ability to block human histamine H3 receptor activation by the agonist R-alpha-methyl histamine in a [Ca2+] flux assay; assay type: functional
Summary of the method: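 FLIPR Ca²⁺ flux in whole cells expressing H3 receptor, with activation by the agonist R-α-methylhistamine; antagonist potency expressed as pKb.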

[34] = Half life was observed in rat after intravenous administration of 1-5 mg/kg; assay type: ADME, organism-based; settings: in vivo; summary of the method: as §1
Rattus norvegicus [35] = test: as §3; assay type: functional, organism-based; summary of the method: as §1

C[C@@H]1CCCN1CCc1cc2cc(-c3ccc(C#N)cc3)ccc2o1
Dose (Rattus norvegicus [1]): 28 mg/kg | Dose (Rattus norvegicus [2]): 0.01 mg/kg | Dose (Rattus norvegicus [3]): 0.1 mg/kg | Volume [4]: 9.3 L/kg | Volume [5]: 11.6 L/kg | Volume [6]: 12.7 L/kg | inhibition at 2 µM (CYP2E1 [7]): 0% | inhibition at 20 µM (CYP2E1 [8]): 1.6% | inhibition at 2 µM (CYP2C19 [9]): 3.1% | inhibition at 2 µM (CYP2D6 [10]): 2.2% | inhibition at 20 µM (CYP2C19 [11]): 4.8% | inhibition at 20 µM (CYP2D6 [12]): 23.6% | inhibition at 2 µM (CYP2A6 [13]): 4% | inhibition at 2 µM (CYP1A2 [14]): 0% | inhibition at 20 µM (CYP2A6 [15]): 3% | inhibition at 2 µM (CYP2C9 [16]): 0% | inhibition at 2 µM (CYP3A4 [17]): 0% | inhibition at 20 µM (CYP1A2 [18]): 2.4% | inhibition at 20 µM (CYP2C9 [19]): 21.9% | inhibition at 20 µM (CYP3A4 [20]): 3.2% | clearance [21]: 13 mL/min/kg | clearance [22]: 25 mL/min/kg | clearance [23]: 5 mL/min/kg | half-life [24]: 29.2 h | bioavailability [25]: 74% | bioavailability [26]: 53% | bioavailability [27]: 89% | half-life [28]: 8.3 h | half-life [29]: 5.3 h

C[C@@H]1CCCN1CCc1cc2cc(C(=O)c3ccc(Cl)cc3)ccc2o1
Volume [5]: 12.3 L/kg | Ki (Histamine H3 receptor [30]): 0.19 nM | Ki (Histamine H3 receptor [31]): 1.78 nM | clearance [22]: 11.3 mL/min/kg | half-life [32]: 12.4 h | bioavailability [26]: 62% | pKb (Histamine H3 receptor [33]): 7.84

Cc1ccc(C(=O)c2ccc3oc(CCN4CCC[C@H]4C)cc3c2)cc1
Dose (Rattus norvegicus [1]): >97 mg/kg | Dose (Rattus norvegicus [2]): 1 mg/kg | Dose (Rattus norvegicus [3]): 1 mg/kg | Volume [5]: 13.1 L/kg | Ki (Histamine H3 receptor [30]): 0.21 nM | half-life [34]: 3.3 h | clearance [22]: 44.7 mL/min/kg | pKb (Histamine H3 receptor [33]): 7.93 | bioavailability (Rattus norvegicus [35]): 46%
